S1P3 ag: human S1P3 receptor agonists, primary screen, cell-based, primary and confirmation, NFAT-BLA reporter; 60,000 compounds, 0.1% hits; activation, % at 4.5 µM; S1P3 NFAT-BLA reporter cells, agonism, FRET ratio; relative to 1 µM S1P, basal subtracted; Sphingosine 1-phosphate receptor 3 (Homo sapiens), Q99500;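 active means activation above the screen-wide mean plus 3 SD, cut at about 4.5% in these data, passing the limit was not always enough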
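material = human S1P3 NFAT-BLA reporter CHO cells | schedule = 4 h compound at 37 °C, 2 h substrate at RT | measured by = fluorescent BLA substrate, ex 405 nm, em 460/535 nm ratio | controls = 1 µM S1P reference | replication = primary once, confirmation triplicate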
D1 mod: D1 CRE-luciferase signal change, two-sided – cell-based, HEK293 D1, dopamine EC30, D1 allosteric modulator project, primary screen. D(1A) dopamine receptor (Homo sapiens), P21728. dopamine EC30 potentiation; actives deviate in either direction. B-score at 10 µM. 58,000 compounds, 5.9% hits. AID 641, 2007;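 active means luminescence count or its row- and column-corrected plate score outside the 99.7% band of the plate's sample wells, on either side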
M1 ag: M1 muscarinic receptor agonists, primary screen, CHO-M1 cells, Fluo-4 calcium, agonist mode; Fluo-4 calcium fluorescence; hits give high values; 64,000 compounds, 3% hits; B-score at 10 µM; Muscarinic acetylcholine receptor M1; AID 626, 2007;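 active means fluorescence rise, raw or as B-score row- and column-corrected plate score, outside the 99.7% band of its plate's samples, either direction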
M1 antag: antagonists of rat M1 muscarinic receptor; B-score at 10 µM; AID 628, 2007; Muscarinic acetylcholine receptor M1 (Rattus norvegicus), P08482; CHO-M1 cells, Fluo-4 calcium, ACh EC80 antagonist mode; hits give low values; 64,000 compounds, 3.4% hits;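 active means calcium fluorescence response, raw or row-and-column corrected B-score, differing from the plate sample mean either way at a set confidence level, mostly lower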
TNAP act DEA: human TNAP enzyme activators, primary screen, biochemical, luminescent, intermediate phosphate acceptor level; 64,000 tested, under 10 active; AID 813, 2007; purified TNAP, CDP-star luminescence, 100 mM DEA, 30 min; hits give high values; scale: 0 levamisole-inhibited, 1 vehicle-only enzyme; activation factor at 20 µM;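 active means activation factor of at least 2 at 20 µM, relative to controls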
Target sequence (P05186 whole entry, looked up): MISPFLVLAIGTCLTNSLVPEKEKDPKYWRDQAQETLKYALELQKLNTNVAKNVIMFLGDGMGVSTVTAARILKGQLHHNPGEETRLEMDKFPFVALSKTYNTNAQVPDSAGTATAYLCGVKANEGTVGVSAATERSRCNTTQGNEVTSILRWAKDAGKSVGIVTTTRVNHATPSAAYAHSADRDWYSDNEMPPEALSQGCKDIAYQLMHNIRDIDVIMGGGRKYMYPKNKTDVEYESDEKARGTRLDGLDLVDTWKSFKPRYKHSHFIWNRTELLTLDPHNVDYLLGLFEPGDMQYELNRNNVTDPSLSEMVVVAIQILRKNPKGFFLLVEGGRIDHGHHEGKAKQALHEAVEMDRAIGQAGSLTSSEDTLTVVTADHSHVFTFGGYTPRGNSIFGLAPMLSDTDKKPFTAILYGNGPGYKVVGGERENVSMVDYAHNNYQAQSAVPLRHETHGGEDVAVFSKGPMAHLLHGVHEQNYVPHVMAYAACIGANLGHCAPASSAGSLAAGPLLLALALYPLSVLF
S1P1 ag-PAM: S1P1 agonists and agonism potentiators, primary screen, cell-based, primary and confirmation screens, CRE-bla reporter | Sphingosine 1-phosphate receptor 1 (Homo sapiens), P21453 | S1P1 CRE-bla cells, forskolin, beta-lactamase FRET, potentiator mode; S1P1 agonist co-added at EC20, 2 nM; 100% = saturating reference agonist, 0% = basal | activation, % at 9.5 µM | 56,000 compounds, 0.57% hits;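 active means activation above a cutoff set at the mean activation of all tested compounds plus 3 SD, cut at about 54% in these data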;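 further: forskolin at 4 µM as EC80 and the EC20 agonist is SEW2871; 100% = SEW2871 at its EC100 plus forskolin at EC80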
D1 PAM confirm: D1 receptor positive allosteric modulators, retest, confirmation, cell-based, HEK293 D1, CRE-luciferase, duplicate; shares compounds with D1 mod; dopamine EC30 potentiation; hits give high values; luminescence at 10 µM; 2,200 compounds, 88% hits; AID 642, 2007;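 active means luminescence in either of two replicates above the same-plate mean plus 3 SD of the low-dose dopamine control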
D1 no dopamine: D1 receptor agonism without dopamine, confirmation, mechanism study for D1 allosteric modulator project, cell-based, HEK293 D1, CRE-luciferase, secondary assay 1; shares compounds with D1 mod; luminescence, no dopamine; hits give high values; luminescence at 10 µM; 1,900 compounds, 0.8% hits; AID 646, 2007; in the data active means luminescence above about 3900
Isoprot counter: isoproterenol response counter-screen activity for D1 modulators; HEK293 D1 CRE-luciferase, isoproterenol EC30 counter-screen; hits give high values; 2,200 compounds, 63% hits; shares compounds with D1 mod; AID 647; luminescence at 10 µM;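 active means luminescence in either replicate above plate mean of wells with a partly effective reference agonist dose plus 3 SD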;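 further: isoproterenol raises cAMP through native beta-adrenoceptor Gs so signal bypasses D1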
* = called active by the depositor; · = not tested or not shown. A selection: hits, their analogues and other compounds. The true share with any hit is near 11%.

SMILES	S1P3 ag	D1 mod	M1 ag	M1 antag	TNAP act DEA	S1P1 ag-PAM	D1 PAM confirm	D1 no dopamine	Isoprot counter
COc1nc(-c2ccccc2)ccc1-c1noc(-c2ccccc2F)n1	-1	0.007	0.36	-0.88	1	7	·	·	·
CC(=O)c1cccc(NC2c3ncccc3C(=O)N2Cc2ccco2)c1 (stereo not given)	0	20*	1.1	1.1	1	-8	19736*	·	4728*
CCOc1ccccc1NC(=O)c1ccccc1-c1nc(-c2ccccc2OC)no1	-1	-2.5	5.2	-0.46	0.9	12	·	·	·
Cc1oc(-c2ccccc2F)nc1CSCC(=O)NCc1ccc2c(c1)OCO2	-1	0.99	0.45	0.87	·	14	·	·	·
Cc1ccc(-c2cc(-c3ccc4c(c3)OCO4)c(C#N)c(N)n2)o1	1	5.9*	-0.094	0.25	0.8	-68	8720*	1720	3424
COc1ccc(N2C(=O)C3CCCN3C2c2ccc(C)o2)cc1Cl (stereo not given)	1	0.69	-0.13	-0.3	0.9	2	·	·	·
COc1ccc(-c2coc3cc(O)cc(O)c3c2=O)cc1	-2	6.2*	0.53	-3.1	0.9	-17	9820*	1216	3072
CCN(Cc1ccccc1)C(=O)Cn1cc2c(n1)CCCC2	-1	-0.07	-0.047	0.017	1	-12	·	·	·
Nc1nc2n(n1)C(c1cccc(Br)c1)CC(c1ccc(F)cc1)N2 (stereo not given)	-1	14*	-0.93	-0.31	0.8	0	13072*	1584	4192*
CCOC(=O)N1CCN(S(=O)(=O)c2ccc3c(c2)SC(C)C(=O)N3)CC1 (stereo not given)	-2	-1.3	-1.7	-0.47	1	14	·	·	·
O=C(Nc1ccc(Cl)cc1C(=O)Nc1ccncc1)c1ccco1	0	8.7*	-0.32	-0.28	0.9	-26	11616*	·	2860*
COCCCNc1nc(-c2ccncc2)nc2ccccc12	-2	5.7*	3.3	-1.3	0.9	-8	6996*	·	3008*
CC1=C(C(=O)OC(C)C)C(c2ccc(Br)s2)NC(=O)N1C (stereo not given)	0	1	-0.051	0.4	1	-23	·	·	·
N#Cc1ccccc1OCC(=O)Nc1c(C(=O)C2CC2)oc2ccccc12	1	1.5	-0.011	0.048	0.9	12	·	·	·
O=C(NC1CC2CCCC(C1)N2S(=O)(=O)c1ccccc1)c1ccccc1 (stereo not given)	-1	·	-0.36	1	0.9	-6	·	·	·
C=CCNc1nc(Nc2ccc(OC)cc2OC)nc(OCC)n1	-1	3.8*	0.37	0.0071	0.9	10	10064*	1524	2932*
COc1ccc(C2CNC(=O)C2)cc1OC1CCCC1 (stereo not given)	-1	45*	-0.41	-0.24	0.9	-26	20880*	·	4172*
CNc1nn(-c2cccc(Cl)c2)nc1N	-1	4.2*	1.5	0.61	0.9	8	8344*	1588	2896
CCOC(=O)c1cnn(-c2cc(C)c3cc(C)cc(C)c3n2)c1N	·	0.85	0.24	0.41	0.8	·	·	·	·
CCOC(=O)CCN(Cc1cccs1)S(=O)(=O)c1ccc(Cl)cc1	·	0.19	0.19	0.24	0.9	·	·	·	·
Clc1ccccc1-c1ccc(/C=N/n2cnnc2)o1	0	-1.9	0.75	-0.024	1	-12	·	·	·
COc1ccc2c(c1OC)C(=O)N(c1cccc(C)c1)C2	-1	-1.8	-0.6	-0.31	0.9	·	·	·	·
CCCCCCn1c(SCC(=O)OC)nc2c1c(=O)[nH]c(=O)n2C	0	4.7*	-0.51	-0.087	0.9	9	5408	1472	2984*
O=C(CN(c1ccc(F)cc1)S(=O)(=O)c1ccc2c(c1)OCCO2)N1CCOCC1	-1	0.19	0.84	1	0.9	-16	·	·	·
COc1c(S(=O)(=O)n2nc(C)cc2C)ccc(Cl)c1Cl	0	3.6*	0.91	-0.18	0.9	-38	12296*	1576	2628
SMILES	S1P3 ag	D1 mod	M1 ag	M1 antag	TNAP act DEA	S1P1 ag-PAM	D1 PAM confirm	D1 no dopamine	Isoprot counter
Cn1nnnc1SCC(=O)Nc1ccccc1C(=O)NCc1ccccc1	0	0.75	0.5	-1.6	0.8	-24	·	·	·
Cc1onc(-c2ccccc2)c1C(=O)Nc1ccc2c(c1)OCCO2	1	-1.5	-0.068	0.017	0.9	-19	·	·	·
COc1cc2c(cc1OC)-c1cc(OCc3cccnc3)nc(=O)n1CC2	0	19*	0.15	-2.4	1	-19	25704*	2128	9096*
CCOC(=O)c1cccc(NC(=O)CCc2nc(-c3ccccc3F)no2)c1	0	3*	-0.77	0.26	1	-8	7612	2088	2424
Cc1cc(SCC#N)n2nc(C)c(-c3ccccc3)c2n1	0	14*	-1.5	0.027	1	-38	14516*	1608	5404*
Cc1noc(C)c1S(=O)(=O)N1CCCC(C(=O)NCc2ccccn2)C1 (stereo not given)	0	4.2*	-0.47	0.25	0.9	3	6380*	1568	2512
COc1ccc(S(=O)(=O)N(C)c2c(C)n(C)n(-c3ccccc3)c2=O)cc1OC	0	-0.35	-0.87	0.49	0.9	16	·	·	·
O=C(CCOc1ccccc1)Nc1ccc(S(=O)(=O)N2CCCC2)cc1	1	0.74	1.6	0.1	0.9	4	·	·	·
CCOc1c(S(=O)(=O)N2CCCC2)ccc(Cl)c1Cl	-1	12*	0.086	0	0.9	-10	11948*	1540	3712*
CCOc1ccccc1NC(=O)CCSc1nc2n[nH]c(C)c2c(=N)n1-c1ccccc1Cl	·	3.8*	1.6	-0.87	1	·	11132*	1584	3292*

Source: PubChem BioAssay
